In ChEMBL document CHEMBL1124897, “(1-Pyrenylmethyl)amino alcohols, a new class of antitumor DNA intercalators. Discovery and initial amine side chain structure-activity studies” (1990):
The source made the active and inactive calls. The rule behind the calls is not given here.

How the values were obtained:
P388 [1] = assay: In vivo antitumor activity against murine lymphocytic leukemia P388 measured as optimal dose which is the highest nontoxic dose; assay type: functional, Mus musculus
P388 [2] = assay: In vivo antitumor activity against murine lymphocytic leukemia P388 measured as lethal dose […]; assay type: functional, Mus musculus; set-up: unit: mg/kg
Procedure, shortened: (§1)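 Male CD2-F1 mice (20 ± 3 g) implanted ip with 1 × 10^6 viable P388 cells on day 0. Drug given ip as aqueous suspension or solution in 0.9% NaCl or 5% dextrose on days 1, 5 and 9, dosed per body weight in mg/kg. Several dose levels bracketing the LD20 were tested, six mice per dose. Deaths before the control median day of death were counted as drug toxicity.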

P388 [3] = assay: In vivo antitumor activity against murine lymphocytic leukemia P388, measured as percent increase in life span; assay type: functional, organism-based; settings: Mus musculus
Procedure, shortened: (§2)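 Male CD2-F1 mice (20 ± 3 g) implanted ip with 1 × 10^6 viable P388 cells on day 0. Compound given ip as aqueous suspension or solution in 0.9% NaCl or 5% dextrose on days 1, 5 and 9, dosed per mg/kg body weight. Several doses bracketing LD20 were tested, six mice per dose. %ILS was calculated from median day of death of treated versus control mice. Values are optimal from at least two experiments.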

P388 [4] = assay: In vivo antitumor activity against murine lymphocytic leukemia P388 measured as percent increase in life span; assay type: functional, Mus musculus; procedure, shortened: as §1
P388 [5] = assay: In vivo antitumor activity against murine lymphocytic leukemia P388 measured as optimal dose; assay type: functional, Mus musculus; procedure, shortened: as §2

Compound	Optimal dose (P388 [1])	LD20 (P388 [2])	ILS (P388 [3])	ILS (P388 [4])	Optimal dose (P388 [5])
CC(NCc1ccc2ccc3cccc4ccc1c2c34)C(O)c1ccccc1.Cl (stereo not drawn)	675 mg/kg	450	inactive	–	–
Cl.c1ccc(CNCc2ccc3ccc4cccc5ccc2c3c45)cc1	900 mg/kg	600	inactive	–	–
C=CCNCc1ccc2ccc3cccc4ccc1c2c34.Cl	550 mg/kg	369	inactive	–	–
CCCCCC(CO)(CO)NCc1ccc2ccc3cccc4ccc1c2c34.Cl	675 mg/kg	675	inactive	–	–
CCN(CC)CCCC(C)NCc1ccc2ccc3cccc4ccc1c2c34.Cl (stereo not drawn)	150 mg/kg	100	inactive	–	–
Cl.Clc1ccc(CNCc2ccc3ccc4cccc5ccc2c3c45)cc1Cl	900 mg/kg	400	inactive	–	–
NCCCCCCNCc1ccc2ccc3cccc4ccc1c2c34	75 mg/kg	75	inactive	–	–
CC(O)CNCCNCc1ccc2ccc3cccc4ccc1c2c34.Cl (stereo not drawn)	150 mg/kg	150	inactive	–	–
CC(C)CC(CO)NCc1ccc2ccc3cccc4ccc1c2c34.Cl (stereo not drawn)	1012 mg/kg	675	inactive	–	–
CCC(O)CNCc1ccc2ccc3cccc4ccc1c2c34.Cl (stereo not drawn)	225 mg/kg	225	inactive	–	–
COCC(C)(CO)NCc1ccc2ccc3cccc4ccc1c2c34 (stereo not drawn)	–	135	–	30%	180 mg/kg
CC(C)C(CO)NCc1ccc2ccc3cccc4ccc1c2c34.Cl (stereo not drawn)	–	450	–	27%	200 mg/kg
Cl.OCCN(CCO)Cc1ccc2ccc3cccc4ccc1c2c34	225 mg/kg	225	inactive	–	–
CCN(CC)Cc1ccc2ccc3cccc4ccc1c2c34.Cl	452 mg/kg	452	inactive	–	–
CC(C)OCCCNCc1ccc2ccc3cccc4ccc1c2c34.Cl	120 mg/kg	180	inactive	–	–
CN(CCCN)CCCNCc1ccc2ccc3cccc4ccc1c2c34.Cl	–	23	–	20%	23 mg/kg
COCCNCc1ccc2ccc3cccc4ccc1c2c34.Cl	133 mg/kg	200	inactive	–	–
Cl.OCCN(CCO)CCCNCc1ccc2ccc3cccc4ccc1c2c34	64 mg/kg	96	inactive	–	–
CC(CO)(CO)NCCCc1ccc2ccc3cccc4ccc1c2c34.Cl	100 mg/kg	67.5	inactive	–	–
CC1(C)OC[C@@H](O)[C@H](NCc2ccc3ccc4cccc5ccc2c3c45)CO1	1013 mg/kg	675	inactive	–	–
CCN(CC)CCNCc1ccc2ccc3cccc4ccc1c2c34.Cl	180 mg/kg	120	inactive	–	–
Cl.c1ccc(NCCNCc2ccc3ccc4cccc5ccc2c3c45)cc1	200 mg/kg	300	inactive	–	–
Cl.OCC(NCc1ccc2ccc3cccc4ccc1c2c34)C(O)c1ccccc1 (stereo not drawn)	1013 mg/kg	675	inactive	–	–
Cl.OCCNCCNCc1ccc2ccc3cccc4ccc1c2c34	134 mg/kg	200	inactive	–	–

Compound	Optimal dose (P388 [1])	LD20 (P388 [2])	ILS (P388 [3])	ILS (P388 [4])	Optimal dose (P388 [5])
Cl.OCCCCNCc1ccc2ccc3cccc4ccc1c2c34	139 mg/kg	208	inactive	–	–
CC(C)(O)CNCc1ccc2ccc3cccc4ccc1c2c34.Cl	–	220	inactive	–	330 mg/kg
Cl.c1ccc(CCCCNCc2ccc3ccc4cccc5ccc2c3c45)cc1	88 mg/kg	130	inactive	–	–
Cl.OCCCCCNCc1ccc2ccc3cccc4ccc1c2c34	131 mg/kg	196	inactive	–	–
Cl.OCCCNCc1ccc2ccc3cccc4ccc1c2c34	120 mg/kg	120	–	20%	–
Cl.NCc1ccc2ccc3cccc4ccc1c2c34	194 mg/kg	130	inactive	–	–
CCC(C)C(CO)NCc1ccc2ccc3cccc4ccc1c2c34.Cl (stereo not drawn)	675 mg/kg	675	inactive	–	–
CC1(NCc2ccc3ccc4cccc5ccc2c3c45)COC(C)(C)OC1.Cl	675 mg/kg	675	inactive	–	–
CN(C)CCCNCc1ccc2ccc3cccc4ccc1c2c34.Cl	127 mg/kg	85	inactive	–	–
Cl.OC(CNCc1ccc2ccc3cccc4ccc1c2c34)c1ccccc1 (stereo not drawn)	450 mg/kg	450	inactive	–	–
Cl.c1cc2ccc3ccc(CNCCCNC4CCCCC4)c4ccc(c1)c2c34	200 mg/kg	134	inactive	–	–
CC(O)CCNCc1ccc2ccc3cccc4ccc1c2c34.Cl (stereo not drawn)	168 mg/kg	168	inactive	–	–
Cl.c1ccc(CCNCc2ccc3ccc4cccc5ccc2c3c45)cc1	335 mg/kg	335	inactive	–	–
Cl.c1ccc(CCCNCc2ccc3ccc4cccc5ccc2c3c45)cc1	300 mg/kg	300	inactive	–	–
CCCNCc1ccc2ccc3cccc4ccc1c2c34.Cl	225 mg/kg	150	inactive	–	–
CCC(COC(C)=O)(COC(C)=O)NCc1ccc2ccc3cccc4ccc1c2c34	303 mg/kg	675	–	40%	–
Cl.N#CCCNCc1ccc2ccc3cccc4ccc1c2c34	300 mg/kg	300	inactive	–	–
Cl.OCC(NCc1ccc2ccc3cccc4ccc1c2c34)c1ccccc1 (stereo not drawn)	675 mg/kg	675	inactive	–	–
CN(CCO)Cc1ccc2ccc3cccc4ccc1c2c34.Cl	365 mg/kg	366	inactive	–	–
CC(C)(CO)CCCNCc1ccc2ccc3cccc4ccc1c2c34.Cl	215 mg/kg	215	inactive	–	–
Cl.NCCCCCNCc1ccc2ccc3cccc4ccc1c2c34	116 mg/kg	20	inactive	–	–
Cl.NCCCN1CCN(CCCNCc2ccc3ccc4cccc5ccc2c3c45)CC1	37 mg/kg	37	–	–	–
Cl.NCCCCNCc1ccc2ccc3cccc4ccc1c2c34	19 mg/kg	28	inactive	–	–
CC(=O)OCC(C)(COC(C)=O)NCc1ccc2ccc3cccc4ccc1c2c34	300 mg/kg	300	–	65%	–
